Assays:
Type in all cases: functional
[1] = system: Mus musculus; assay: Anticonvulsant activity in mouse assessed as inhibition of maximal electroshock-induced seizures at 30 mg/kg, po
Method in brief: (§1)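 Male Kunming mice (20 ± 2.0 g), 10 per group, given test agent orally as a suspension in 0.5% carboxymethyl cellulose–0.9% saline. After 1 h, a 25 mA shock was delivered through ear electrodes for 0.25 s. Protection was scored as abolition of the hind limb tonic extensor component. Results are given as animals protected/animals tested.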

[2] = system: Mus musculus; assay: Anticonvulsant activity in mouse assessed as inhibition of maximal electroshock-induced seizures at 7.5 mg/kg, po; method in brief: as §1
[3] = system: Mus musculus; assay: Anticonvulsant activity in mouse assessed as inhibition of subcutaneous pentylenetetrazole-induced seizures at 40 mg/kg, po
Method in brief: (§2)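 Male Kunming mice (20 ± 2.0 g) received oral test agent suspended in 0.5% carboxymethyl cellulose–0.9% saline. Pentylenetetrazole 70 mg/kg in 0.9% saline was then injected subcutaneously in the scruff of the neck. Protection meant no threshold seizure, i.e. no single clonic spasm episode lasting at least 5 s.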

[4] = system: Mus musculus; assay: Anticonvulsant activity in mouse assessed as inhibition of maximal electroshock-induced seizures at 15 mg/kg, po; method in brief: as §1
[5] = system: Mus musculus; assay: Anticonvulsant activity in mouse assessed as inhibition of subcutaneous pentylenetetrazole-induced seizures at 20 mg/kg, po; method in brief: as §2
[6] = system: Mus musculus; assay: Anticonvulsant activity in mouse assessed as inhibition of subcutaneous pentylenetetrazole-induced seizures at 80 mg/kg, po; method in brief: as §2

SMILES	inhibition in vivo at 30 mg/kg [1] [%]	inhibition in vivo at 7.5 mg/kg [2] [%]	inhibition in vivo at 40 mg/kg [3] [%]	inhibition in vivo at 15 mg/kg [4] [%]	inhibition in vivo at 20 mg/kg [5] [%]	inhibition in vivo at 80 mg/kg [6] [%]
Cc1ccc(N2C(=O)NC3(CC3(C)C)C2=O)cc1 (stereo not drawn)	50	–	–	–	–	–
CC1(C)CC12NC(=O)N(c1cc(Cl)cc(Cl)c1)C2=O (stereo not drawn)	50	–	–	–	–	–
COc1ccc(N2C(=O)NC3(CC3(C)C)C2=O)cc1 (stereo not drawn)	60	–	–	–	–	–
CC1(C)CC12NC(=O)N(c1ccccc1)C2=O (stereo not drawn)	80	20	40	40	20	60
CCC(CO)N1C(=O)NC2(CC2(C)C)C1=O (stereo not drawn)	90	30	40	50	20	70
CCCCN1C(=O)NC2(CC2(C)C)C1=O (stereo not drawn)	90	20	40	50	30	60
CN1C(=O)NC2(CC2(C)C)C1=O (stereo not drawn)	90	40	30	50	20	60
O=C1N=C(O)NC1(c1ccccc1)c1ccccc1 [PHENYTOIN SODIUM]	90	20	–	50	–	–
CCCC(CCC)C(=O)O [VALPROATE SODIUM]	–	–	50	–	30	80
CC1(C)CC12NC(=O)N(c1ccc(F)cc1)C2=O (stereo not drawn)	80	30	50	50	30	70
CC1(C)CC12NC(=O)N(Cc1ccccc1)C2=O (stereo not drawn)	70	–	–	–	–	–
CC1(C)CC12NC(=O)NC2=O (stereo not drawn)	50	–	–	–	–	–
CC1(C)CC12NC(=O)N(c1ccc([N+](=O)[O-])cc1)C2=O (stereo not drawn)	60	–	–	–	–	–
CC(C)N1C(=O)NC2(CC2(C)C)C1=O (stereo not drawn)	70	–	–	–	–	–

Reference: ChEMBL document CHEMBL1152834, “Synthesis and potential anticonvulsant activity of new N-3-substituted 5,5-cyclopropanespirohydantoins” (2009)
